# Results reported in ChEMBL document CHEMBL4673212, “Investigation of synergistic antimicrobial effects of the drug combinations of meropenem and 1,2-benzisoselenazol-3(2H)-one derivatives on carbapenem-resistant Enterobacteriaceae producing NDM-1” (Eur J Med Chem, 2018).
# Assays:
# Type in all cases: functional
# [1] = tested on: Morganella morganii; assay: Growth inhibition of carbapenem-resistant Morganella morganii isolate 26 by CLSI protocol based assay
# [2] = tested on: Enterobacter cloacae; assay: Synergistic antibacterial activity against carbapenem-resistant Enterobacter cloacae isolate 22 harboring CTX-M-14, TEM-1 and SHV-12 assessed as fractional inhibitory concentration index in presence of meropenem by CLSI protocol based assay
# Method in brief: (§1)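 FIC index from MICs of compound alone, meropenem alone, and the 1:1 (mass) compound–meropenem combination, read by eye after overnight incubation in a CLSI-based assay. FIC index = MICcombo/MICcpd + MICcombo/MICMem. FIC index ≤0.5 counted as synergy. At least triplicate assays. Clinical NDM-1 isolates for 17-39; E. coli TG1 carrying the IncX3 blaNDM-1 plasmid for 15.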
# [3] = tested on: Klebsiella pneumoniae; assay: Growth inhibition of carbapenem-resistant Klebsiella pneumoniae isolate 04 harboring CTX-M-14, VIM-1, TEM-1 and SHV-12 by CLSI protocol based assay
# [4] = tested on: Enterobacter cloacae; assay: Growth inhibition of carbapenem-resistant Enterobacter cloacae isolate 22 harboring CTX-M-14, TEM-1 and SHV-12 by CLSI protocol based assay
# [5] = tested on: Enterobacter cloacae; assay: Potentiation of meropenem-induced antibacterial activity against carbapenem-resistant Enterobacter cloacae isolate 28 harboring TEM-1 and SHV-12 assessed as meropenem MIC by CLSI protocol based assay (reference value: 32 ug/ml)
# [6] = tested on: Morganella morganii; assay: Potentiation of meropenem-induced antibacterial activity against carbapenem-resistant Morganella morganii isolate 23 assessed as meropenem MIC by CLSI protocol based assay (reference value: 64 ug/ml)
# [7] = tested on: Enterobacter cloacae; assay: Potentiation of meropenem-induced antibacterial activity against carbapenem-resistant Enterobacter cloacae isolate 18 harboring IMP-4 and TEM-1 assessed as meropenem MIC by CLSI protocol based assay (reference value: 32 ug/ml)
# [8] = tested on: Enterobacter cloacae; assay: Synergistic antibacterial activity against carbapenem-resistant Enterobacter cloacae isolate 09 harboring CTX-M-3, CTX-M-14, TEM-1 and SHV-12 assessed as fractional inhibitory concentration index in presence of meropenem by CLSI protocol based assay; method in brief: as §1
# [9] = tested on: Enterobacter cloacae; assay: Potentiation of meropenem-induced antibacterial activity against carbapenem-resistant Enterobacter cloacae isolate 22 harboring CTX-M-14, TEM-1 and SHV-12 assessed as meropenem MIC by CLSI protocol based assay (Rvb >= 128 ug/ml)
# [10] = tested on: Enterobacter cloacae; assay: Potentiation of meropenem-induced antibacterial activity against carbapenem-resistant Enterobacter cloacae isolate 19 harboring CTX-M-14 and KPC-2 assessed as meropenem MIC by CLSI protocol based assay (Rvb >= 128 ug/ml)
# [11] = tested on: Citrobacter freundii; assay: Potentiation of meropenem-induced antibacterial activity against carbapenem-resistant Citrobacter freundii isolate 05 harboring SHV-12 assessed as meropenem MIC by CLSI protocol based assay (Rvb >= 128 ug/ml)
# [12] = tested on: Klebsiella pneumoniae; assay: Synergistic antibacterial activity against carbapenem-resistant Klebsiella pneumoniae isolate 04 harboring CTX-M-14, VIM-1, TEM-1 and SHV-12 assessed as fractional inhibitory concentration index in presence of meropenem by CLSI protocol based assay; method in brief: as §1
# [13] = tested on: Escherichia coli; assay: Growth inhibition of carbapenem-resistant Escherichia coli isolate 33 harboring CTX-M-15 by CLSI protocol based assay
# [14] = tested on: Enterobacter cloacae; assay: Potentiation of meropenem-induced antibacterial activity against carbapenem-resistant Enterobacter cloacae isolate 09 harboring CTX-M-3, CTX-M-14, TEM-1 and SHV-12 assessed as meropenem MIC by CLSI protocol based assay (Rvb >= 128 ug/ml)
# [15] = tested on: Enterobacter cloacae; assay: Synergistic antibacterial activity against carbapenem-resistant Enterobacter cloacae isolate 08 harboring CTX-M-14, TEM-1 and SHV-12 assessed as fractional inhibitory concentration index in presence of meropenem by CLSI protocol based assay; method in brief: as §1
# [16] = tested on: Citrobacter freundii; assay: Growth inhibition of carbapenem-resistant Citrobacter freundii isolate 35 harboring CTX-M-3, KPC-2 and SHV-12 by CLSI protocol based assay
# [17] = tested on: Citrobacter freundii; assay: Potentiation of meropenem-induced antibacterial activity against carbapenem-resistant Citrobacter freundii isolate 35 harboring CTX-M-3, KPC-2 and SHV-12 assessed as meropenem MIC by CLSI protocol based assay (Rvb >= 128 ug/ml)
# [18] = tested on: Enterobacter cloacae; assay: Potentiation of meropenem-induced antibacterial activity against carbapenem-resistant Enterobacter cloacae isolate 08 harboring CTX-M-14, TEM-1 and SHV-12 assessed as meropenem MIC by CLSI protocol based assay (reference value: 32 ug/ml)
# [19] = tested on: Klebsiella oxytoca; assay: Growth inhibition of carbapenem-resistant Klebsiella oxytoca isolate 16 harboring SHV-12 by CLSI protocol based assay
# [20] = tested on: Escherichia coli; assay: Synergistic antibacterial activity against carbapenem-resistant Escherichia coli isolate 34 harboring CTX-M-15, TEM-1 and SHV-12 assessed as fractional inhibitory concentration index in presence of meropenem by CLSI protocol based assay; method in brief: as §1
# [21] = tested on: Enterobacter cloacae; assay: Growth inhibition of carbapenem-resistant Enterobacter cloacae isolate 28 harboring TEM-1 and SHV-12 by CLSI protocol based assay
# [22] = tested on: Klebsiella pneumoniae; assay: Growth inhibition of carbapenem-resistant Klebsiella pneumoniae isolate 14 harboring CTX-M-14, KPC-2 and SHV-12 by CLSI protocol based assay
# [23] = tested on: Enterobacter cloacae; assay: Potentiation of meropenem-induced antibacterial activity against carbapenem-resistant Enterobacter cloacae isolate 07 harboring CTX-M-14, TEM-1 and SHV-12 assessed as meropenem MIC by CLSI protocol based assay (reference value: 64 ug/ml)
# [24] = tested on: Escherichia coli; assay: Synergistic antibacterial activity against carbapenem-resistant Escherichia coli isolate 45 assessed as fractional inhibitory concentration index in presence of meropenem by CLSI protocol based assay; method in brief: as §1
# [25] = tested on: Klebsiella oxytoca; assay: Synergistic antibacterial activity against carbapenem-resistant Klebsiella oxytoca isolate 16 harboring SHV-12 assessed as fractional inhibitory concentration index in presence of meropenem by CLSI protocol based assay; method in brief: as §1
# [26] = tested on: Citrobacter freundii; assay: Growth inhibition of carbapenem-resistant Citrobacter freundii isolate 17 harboring SHV-12 by CLSI protocol based assay
# [27] = tested on: Escherichia coli; assay: Growth inhibition of carbapenem-resistant Escherichia coli isolate 34 harboring CTX-M-15, TEM-1 and SHV-12 by CLSI protocol based assay
# [28] = tested on: Enterobacter cloacae; assay: Growth inhibition of carbapenem-resistant Enterobacter cloacae isolate 18 harboring IMP-4 and TEM-1 by CLSI protocol based assay
# [29] = tested on: Morganella morganii; assay: Synergistic antibacterial activity against carbapenem-resistant Morganella morganii isolate 23 assessed as fractional inhibitory concentration index in presence of meropenem by CLSI protocol based assay; method in brief: as §1
# [30] = tested on: Morganella morganii; assay: Growth inhibition of carbapenem-resistant Morganella morganii isolate 23 by CLSI protocol based assay
# [31] = tested on: Morganella morganii; assay: Synergistic antibacterial activity against carbapenem-resistant Morganella morganii isolate 26 assessed as fractional inhibitory concentration index in presence of meropenem by CLSI protocol based assay; method in brief: as §1
# [32] = tested on: Citrobacter freundii; assay: Synergistic antibacterial activity against carbapenem-resistant Citrobacter freundii isolate 17 harboring SHV-12 assessed as fractional inhibitory concentration index in presence of meropenem by CLSI protocol based assay; method in brief: as §1
# [33] = tested on: Klebsiella oxytoca; assay: Potentiation of meropenem-induced antibacterial activity against carbapenem-resistant Klebsiella oxytoca isolate 03 harboring SHV-12 assessed as meropenem MIC by CLSI protocol based assay (Rvb >= 128 ug/ml)
SMILES,MIC [1] [µg/mL],fractional inhibitory concentration index (FICI) [2],MIC [3] [µg/mL],MIC [4] [µg/mL],MIC [5] [µg/mL],MIC [6] [µg/mL],MIC [7] [µg/mL],fractional inhibitory concentration index (FICI) [8],MIC [9] [µg/mL],MIC [10] [µg/mL],MIC [11] [µg/mL],fractional inhibitory concentration index (FICI) [12],MIC [13] [µg/mL],MIC [14] [µg/mL],fractional inhibitory concentration index (FICI) [15],MIC [16] [µg/mL],MIC [17] [µg/mL],MIC [18] [µg/mL],MIC [19] [µg/mL],fractional inhibitory concentration index (FICI) [20],further results
CC(C)(C)OC(=O)NCCn1[se]c2ccccc2c1=O,≥ 128,0.25,≥ 128,≥ 128,4,8,16,0.13,16,16,8,0.5,≥ 128,8,0.16,≥ 128,8,4,≥ 128,0.09,MIC [21]: ≥ 128 µg/mL; MIC [22]: ≥ 128 µg/mL; MIC [23]: 8 µg/mL; fractional inhibitory concentration index (FICI) [24]: 0.06; fractional inhibitory concentration index (FICI) [25]: 0.13; MIC [26]: ≥ 128 µg/mL; MIC [27]: ≥ 128 µg/mL; MIC [28]: ≥ 128 µg/mL; fractional inhibitory concentration index (FICI) [29]: 0.19; MIC [30]: ≥ 128 µg/mL; fractional inhibitory concentration index (FICI) [31]: 0.05; fractional inhibitory concentration index (FICI) [32]: 0.09; MIC [33]: 8 µg/mL
O=c1c2ccccc2[se]n1-c1ccccc1 [EBSELEN],≥ 128,2,≥ 128,≥ 128,64,64,64,2,≥ 128,≥ 128,16,1,≥ 128,≥ 128,1.25,≥ 128,32,32,≥ 128,0.38,MIC [21]: ≥ 128 µg/mL; MIC [22]: ≥ 128 µg/mL; MIC [23]: 16 µg/mL; fractional inhibitory concentration index (FICI) [24]: 0.25; fractional inhibitory concentration index (FICI) [25]: 0.5; MIC [26]: ≥ 128 µg/mL; MIC [27]: ≥ 128 µg/mL; MIC [28]: ≥ 128 µg/mL; fractional inhibitory concentration index (FICI) [29]: 1.5; MIC [30]: ≥ 128 µg/mL; fractional inhibitory concentration index (FICI) [31]: 1.5; fractional inhibitory concentration index (FICI) [32]: 0.38; MIC [33]: 32 µg/mL
